In ChEMBL document CHEMBL3352770, “Click chemistry inspired synthesis and bioevaluation of novel triazolyl derivatives of osthol as potent cytotoxic agents” (Eur J Med Chem, 2014):

Legend:
COLO 205 [1] = assay: Induction of mitochondrial membrane potential loss in human COLO205 cells at 10 uM after 48 hrs by Rh-123 staining based flow cytometry (reference value: 12.4%); type: functional
A549 = assay: Cytotoxicity against human A549 cells after 24 hrs by MTT assay; type: functional, cell-based; settings: A549, 24 h
In short: (§1)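 Cells kept in DMEM with 10% foetal calf serum, penicillin and streptomycin, at 37 °C under 5% CO2. For assays serum lowered to 3%. Cells treated with test material at 0.04–60 µM for 24 h, then MTT (250 µg/mL) for 3 h. Formazan OD read at 570 nm. IC50 by non-linear regression, mean of triplicates. BEZ-235 as positive control.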

COLO 205 [2] = assay: Induction of apoptosis in human COLO205 cells assessed as accumulation at subG1 phase at 25 uM after 48 hrs by propidium iodide staining based flow cytometry (reference value: 12%); type: functional
In short: (§2)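 Colo-205 seeded at 5 × 10⁵ cells/ml in 6-well plates and grown 24 h. Treated at 1, 5, 10 and 25 µM for 48 h. Harvested, washed in PBS, fixed in 70% ethanol overnight at −20 °C. Stained 30 min in the dark with PI, EDTA, RNase and Triton X-100 in PBS. DNA content by flow cytometry, sub-G1 taken as apoptotic. Untreated/DMSO negative control; camptothecin 1 µM positive control; two experiments.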

COLO 205 [3] = assay: Induction of cell cycle arrest in human COLO205 cells assessed as accumulation at S phase at 1 uM after 48 hrs by propidium iodide staining based flow cytometry (reference value: 13.8%); type: functional
T47D = assay: Cytotoxicity against human T47D cells after 24 hrs by MTT assay; type: functional, cell-based; in short: as §1
COLO 205 [4] = assay: Induction of mitochondrial membrane potential loss in human COLO205 cells at 5 uM after 48 hrs by Rh-123 staining based flow cytometry (reference value: 12.4%); type: functional
COLO 205 [5] = assay: Induction of cell cycle arrest in human COLO205 cells assessed as accumulation at G1 phase at 1 uM after 48 hrs by propidium iodide staining based flow cytometry (reference value: 45.7%); type: functional
COLO 205 [6] = assay: Induction of cell cycle arrest in human COLO205 cells assessed as accumulation at G2 phase at 5 uM after 48 hrs by propidium iodide staining based flow cytometry (reference value: 13.2%); type: functional; in short: as §2
COLO 205 [7] = assay: Induction of cell cycle arrest in human COLO205 cells assessed as accumulation at G1 phase at 10 uM after 48 hrs by propidium iodide staining based flow cytometry (reference value: 45.7%); type: functional; in short: as §2
COLO 205 [8] = assay: Induction of apoptosis in human COLO205 cells assessed as accumulation at subG1 phase at 10 uM after 48 hrs by propidium iodide staining based flow cytometry (reference value: 12%); type: functional; in short: as §2
[9] = Cytotoxicity against human PC3 cells after 24 hrs by MTT assay; type: functional, cell-based; settings: PC-3, 24 h; in short: as §1
COLO 205 [10] = assay: Induction of cell cycle arrest in human COLO205 cells assessed as accumulation at G2 phase at 10 uM after 48 hrs by propidium iodide staining based flow cytometry (reference value: 13.2%); type: functional; in short: as §2
A-431 = assay: Cytotoxicity against human A431 cells after 24 hrs by MTT assay; type: functional, cell-based; settings: A-431, 24 h; in short: as §1
COLO 205 [11] = assay: Induction of cell cycle arrest in human COLO205 cells assessed as accumulation at G2 phase at 1 uM after 48 hrs by propidium iodide staining based flow cytometry (reference value: 13.2%); type: functional
COLO 205 [12] = assay: Induction of cell cycle arrest in human COLO205 cells assessed as accumulation at S phase at 5 uM after 48 hrs by propidium iodide staining based flow cytometry (reference value: 13.8%); type: functional; in short: as §2
[13] = Cytotoxicity against human NCI-H322 cells after 24 hrs by MTT assay; type: functional, cell-based; settings: NCI-H322, 24 h; in short: as §1
COLO 205 [14] = assay: Induction of cell cycle arrest in human COLO205 cells assessed as accumulation at G1 phase at 25 uM after 48 hrs by propidium iodide staining based flow cytometry (reference value: 45.7%); type: functional; in short: as §2
COLO 205 [15] = assay: Induction of mitochondrial membrane potential loss in human COLO205 cells at 1 uM after 48 hrs by Rh-123 staining based flow cytometry (reference value: 12.4%); type: functional
COLO 205 [16] = assay: Induction of mitochondrial membrane potential loss in human COLO205 cells at 25 uM after 48 hrs by Rh-123 staining based flow cytometry (reference value: 12.4%); type: functional
COLO 205 [17] = assay: Induction of cell cycle arrest in human COLO205 cells assessed as accumulation at S phase at 10 uM after 48 hrs by propidium iodide staining based flow cytometry (reference value: 13.8%); type: functional; in short: as §2
COLO 205 [18] = assay: Induction of cell cycle arrest in human COLO205 cells assessed as accumulation at S phase at 25 uM after 48 hrs by propidium iodide staining based flow cytometry (reference value: 13.8%); type: functional; in short: as §2
COLO 205 [19] = assay: Cytotoxicity against human COLO205 cells after 24 hrs by MTT assay; type: functional, cell-based; settings: COLO 205, 24 h; in short: as §1
[20] = Cytotoxicity against human HCT116 cells after 24 hrs by MTT assay; type: functional, cell-based; settings: HCT-116, 24 h; in short: as §1
COLO 205 [21] = assay: Induction of cell cycle arrest in human COLO205 cells assessed as accumulation at G2 phase at 25 uM after 48 hrs by propidium iodide staining based flow cytometry (reference value: 13.2%); type: functional; in short: as §2
COLO 205 [22] = assay: Induction of apoptosis in human COLO205 cells assessed as accumulation at subG1 phase after 48 hrs by propidium iodide staining based flow cytometry; type: functional, cell-based; in short: as §2
COLO 205 [23] = assay: Induction of apoptosis in human COLO205 cells assessed as accumulation at subG1 phase at 5 uM after 48 hrs by propidium iodide staining based flow cytometry (reference value: 12%); type: functional; in short: as §2
COLO 205 [24] = assay: Induction of apoptosis in human COLO205 cells assessed as accumulation at subG1 phase at 1 uM after 48 hrs by propidium iodide staining based flow cytometry (reference value: 12%); type: functional
COLO 205 [25] = assay: Induction of cell cycle arrest in human COLO205 cells assessed as accumulation at G1 phase at 5 uM after 48 hrs by propidium iodide staining based flow cytometry (reference value: 45.7%); type: functional; in short: as §2

With `COc1ccc(/C=C\C(=O)O)c(OCc2cn(-c3ccc(CC#N)cc3)nn2)c1CC=C(C)C` as the compound, how does the Activity (COLO 205 [1]) read?
The Activity was 29.7%.

And the IC50 (A549)?
The IC50 was 35.2 µM.

And the Activity (COLO 205 [2])?
The Activity was 24.1%.

What about the Activity (COLO 205 [3]) of the same compound?
The Activity was 13.9%.

What about the IC50 (T47D) of the same compound?
Its IC50 is 3.6 µM.

And the Activity (COLO 205 [4])?
The Activity was 26.9%.

What about the Activity (COLO 205 [5]) of the same compound?
Its Activity is 46.4%.

And the Activity (COLO 205 [6])?
The Activity was 11.5%.

What about the Activity (COLO 205 [7]) of the same compound?
The Activity was 45%.

What about the Activity (COLO 205 [8]) of the same compound?
The Activity was 15.7%.

What about the IC50 [9] of the same compound?
Its IC50 is 26.4 µM.

And the Activity (COLO 205 [10])?
The Activity was 11.2%.

And the IC50 (A-431)?
Its IC50 is 7.2 µM.

What about the Activity (COLO 205 [11]) of the same compound?
Its Activity is 12.9%.

What about the Activity (COLO 205 [12]) of the same compound?
The Activity was 16.1%.

And the IC50 [13]?
The IC50 was 41 µM.

And the Activity (COLO 205 [14])?
Its Activity is 38.5%.

What about the Activity (COLO 205 [15]) of the same compound?
The Activity was 24.4%.

What about the Activity (COLO 205 [16]) of the same compound?
Its Activity is 29.9%.

And the Activity (COLO 205 [17])?
Its Activity is 14.7%.

What about the Activity (COLO 205 [18]) of the same compound?
Its Activity is 13.2%.

And the IC50 (COLO 205 [19])?
The IC50 was 1.3 µM.

And the IC50 [20]?
The IC50 was 4.9 µM.

What about the Activity (COLO 205 [21]) of the same compound?
The Activity was 10.4%.

And the Activity (COLO 205 [22])?
Its Activity is “Dose-dependent effect”.

What about the Activity (COLO 205 [23]) of the same compound?
The Activity was 15.2%.

What about the Activity (COLO 205 [24]) of the same compound?
Its Activity is 12.5%.

What about the Activity (COLO 205 [25]) of the same compound?
Its Activity is 46.8%.
